Rows were chosen to be rich in hits. Some 2% of all compounds tested hit in one or more screens of this group.
NR2E3 ag-1 = inhibitors of NR2E3-RetCOR corepressor binding, primary screen, NR2E3 agonist project, biochemical, TR-FRET, GST-NR2E3, biotin-RetCOR | inhibition of corepressor binding, % at 4.78 µM | Photoreceptor-specific nuclear receptor (Homo sapiens), Q9Y5X4 | AID 2300, 2010 | 1536-well | actives 0.12% (n = 320,000);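 active = percent inhibition above the cutoff of mean plus 3 SD of all tested compounds, set per screening campaign, cut at about 20% in these data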;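 note: 0% = DMSO wells and 100% = biotin wells as full block of FRET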
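Material: NR2E3–RetCOR corepressor complex | Quantity: 1.35 nM GST-tagged NR2E3 final | Schedule: 5 h at 4 °C | Replication: Singlicate compound wells | Reagent: RetCOR corepressor, biotinylated, 7 nM | Controls: Biotin wells as high control, 0.6% DMSO wells as low control | Signal: TR-FRET, Eu(K)-anti-GST donor, streptavidin-D2 acceptor, ex 340, em 617/671 nm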
PG9 Ab binder = binders of HIV-1 gp120 antibody PG9, primary screen, biochemical, TR-FRET. AID 624416, 2012. TR-FRET gp120-PG9 antibody binding. inhibition, % at 6.7 µM. actives 0.43% (n = 360,000); in the data active = inhibition above about 8.5%
NR2E3 ag-2 = NR2E3 agonists in two-hybrid cells, primary screen, cell-based, luminescence, CHO-S, Gal4-NCOR/VP16-NR2E3; inhibition of corepressor binding, % at 3.98 µM; luciferase; actives 0.35% (n = 360,000); Photoreceptor-specific nuclear receptor (Homo sapiens), Q9Y5X4;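 active = inhibition above the mean of all tested compounds plus 3 SD, cut at about 70% in these data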;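 note: 0% = DMSO with NR2E3 transfected cells and 100% = cells lacking NR2E3 construct; higher means lower luciferase signal from less NR2E3 corepressor binding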
Neddylation inh = inhibitors of cullin neddylation, primary screen, biochemical, TR-FRET, uHTS, NAE and Ubc12; actives 0.58% (n = 360,000); calls only at 25 µM; NEDD8-conjugating enzyme Ubc12 (Homo sapiens) + NEDD8-activating enzyme E1 regulatory …; AID 651699, 2012; in the data active = inhibition above about 36%
Target sequence (P61081 whole entry, looked up): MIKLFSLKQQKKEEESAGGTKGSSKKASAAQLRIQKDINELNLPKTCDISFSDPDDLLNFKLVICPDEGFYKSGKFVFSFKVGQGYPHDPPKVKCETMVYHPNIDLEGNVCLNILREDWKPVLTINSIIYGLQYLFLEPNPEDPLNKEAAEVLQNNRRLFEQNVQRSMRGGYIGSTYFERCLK
Target sequence (Q13564 whole entry, looked up): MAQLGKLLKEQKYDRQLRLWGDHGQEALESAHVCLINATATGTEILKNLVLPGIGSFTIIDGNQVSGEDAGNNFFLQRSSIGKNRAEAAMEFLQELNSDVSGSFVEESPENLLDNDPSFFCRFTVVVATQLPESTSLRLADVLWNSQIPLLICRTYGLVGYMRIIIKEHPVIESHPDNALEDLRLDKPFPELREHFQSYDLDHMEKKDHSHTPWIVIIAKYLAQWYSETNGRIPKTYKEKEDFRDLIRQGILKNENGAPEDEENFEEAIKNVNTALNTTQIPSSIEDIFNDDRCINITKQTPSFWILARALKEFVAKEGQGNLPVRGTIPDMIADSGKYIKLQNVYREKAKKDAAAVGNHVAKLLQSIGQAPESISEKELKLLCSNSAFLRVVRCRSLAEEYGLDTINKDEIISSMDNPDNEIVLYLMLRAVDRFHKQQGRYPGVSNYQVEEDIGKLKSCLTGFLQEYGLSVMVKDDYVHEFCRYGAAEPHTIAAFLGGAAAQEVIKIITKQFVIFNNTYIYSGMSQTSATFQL
NR1D1 modulator = modulators of Rev-erb alpha DNA binding, primary screen, biochemical, FITC-DNA, fluorescence polarization, uHTS; AID 1259318, 2017; actives 0.79% (n = 370,000); Nuclear receptor subfamily 1 group D member 1 (Homo sapiens), P20393; Rev-erbα–FITC-DNA binding, 90 min; activity, % at 10 µM;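 active = activity above about 14%, limit read from the data; passing the limit was not always enough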;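 note: 0% = DMSO wells with 35 nM protein and 100% = DMSO wells with 750 nM protein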
Rev-erbA confirm = modulators of Rev-erb alpha DNA binding, confirmation, biochemical, FITC-DNA, fluorescence polarization, single point; shares compounds with NR1D1 modulator; 90 min; activation, % at 25 µM; actives 61% (n = 3,000); AID 1259319, 2017;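 active = activation at or above a set limit, or at least 3 SD above the negative control mean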;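 note: 0% = 35 nM protein with DMSO and 100% = 750 nM protein high control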
RORg counter = modulation of RORgamma DNA binding, dose response, counter-screen for Rev-erb alpha modulator project, biochemical, fluorescence polarization, FITC-DNA; shares compounds with NR1D1 modulator; purified RORgamma protein-FITC-DNA binding; IC50, µM; actives 8% (n = 910);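 active = Compounds whose fitted half-maximal concentration for disrupting protein-DNA binding is below 10 micromolar; the record names Rev-erb in its text, so the target is in doubt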
The depositor's hits bear a star; i = inactive; . = no result given.

SMILES	NR2E3 ag-1	PG9 Ab binder	NR2E3 ag-2	Neddylation inh	NR1D1 modulator	Rev-erbA confirm	others
COc1ccc(C(=O)C2CCN(C(=O)Nc3ccccc3C)CC2)cc1	5.3	-1.6	-33.2	i	-5.6	.
Cc1cc(C)c(C#N)c(SCCS(=O)(=O)c2ccc(C(C)(C)C)cc2)n1	1.7	-1.5	-11.4	i	23.9*	11.9
OC(c1ccccc1)c1nc(-c2ccc(F)c(Cl)c2)cs1 (stereo not given)	.	-0.1	-28.6	i	15.6*	-1.4
O=c1c2cc(Br)ccc2[nH]c(=S)n1Cc1ccccn1	2.0	-4.3	8.5	i	1.4	.
Cc1ccnc(NC(=O)CNC(=O)c2sc3ccccc3c2Cl)c1	8.1	5.5	-56.0	i	35.2*	6.2
NC(=O)C1(N2CCCCC2)CCN(C(=S)Nc2ccc(F)c(Cl)c2)CC1	-0.3	-2.2	-3.9	i	13.3*	-6.0
CCOC(=O)c1ccc(NC(=O)CSc2nnc(-c3cccc(C)c3)n2C)cc1	.	.	.	.	2.5	.
Cc1ccc(-c2noc(-c3cc4ccccc4oc3=O)n2)cc1	2.4	0.1	-37.9	i	33.3*	18.2*
N=c1c2c(-c3ccccc3)c(-c3ccccc3)n(Cc3ccccc3)c2ncn1C1CCOCC1	.	.	.	.	4.4	.
CC(Sc1nn(-c2ccc(F)cc2)c(=S)s1)C(=O)c1c(N)n(C)c(=O)n(C)c1=O (stereo not given)	-2.9	1.5	-19.8	i	22.1*	23.5*
C=CCn1c(=NC(=O)c2ccco2)sc2cc(C(=O)OC)ccc21	-6.6	3.1	-25.4	i	27.6*	34.8*	RORg counter=>40
Cc1nc(N2CCN(C(=O)C3CCCCC3)CC2)c2c3c(sc2n1)CCCC3	.	.	.	.	-1.1	.
O=C(CSc1ncnc2ccccc12)Nc1cccc(S(=O)(=O)N2CCOCC2)c1	1.8	-3.5	-10.8	i	0.0	.
Cc1nn(C)c(C)c1N1C(=O)c2cccc3c(N)ccc(c23)C1=O	-6.6	-8.9	-19.1	i	174.7*	156.7*	RORg counter=1.83*
CCOc1ccccc1NC(=O)NNC(=O)CCn1nc(C)c([N+](=O)[O-])c1C	.	.	.	.	-8.9	.
CCCNC(=O)c1c(NC(=O)C2COc3ccccc3O2)sc2c1CCCC2 (stereo not given)	-2.9	0.2	-25.6	i	48.8*	3.8
CN(C)/C=N/C1=C(C#N)C(c2cccs2)c2ccc3ccccc3c2O1 (stereo not given)	.	-1.2	-137.2	i	172.8*	117.2*	RORg counter=>40
COc1c(O)cccc1[C@@H](O)C1CCN(CCc2ccc(F)cc2)CC1	0.1	1.1	7.0	i	18.6*	6.0
CN(C)c1ccc(/C=C2/C=C(c3ccc4c(c3)CCCC4)OC2=O)cc1	0.8	1.5	-16.9	i	24.6*	3.1
CCSc1nc(COC(=O)NC)c(COC(=O)NC)n1C	.	5.0	-15.2	i	3.0	.
O=C(NC(=S)NNC(=O)c1cnccn1)c1ccc(F)cc1	0.8	-0.5	0.0	i	1.9	.
CCCCN1CCN(C(=O)C2CCN(S(=O)(=O)c3ccc4[nH]c(=O)oc4c3)CC2)CC1	.	.	.	.	0.6	.
O=C(CSc1nnc(-c2ccccc2)n1-c1ccccc1)Nc1ccc(Oc2ccccc2)cc1	.	.	.	.	-1.4	.
S=c1[nH]c(-c2ccc(Br)cc2)cn1CCc1ccccc1	0.8	1.4	-2.6	i	17.2*	28.4*
Cc1cc(C)cc(NC(=O)COC(=O)c2ccc3c(c2)OCCO3)c1	-0.4	7.8	-18.1	i	1.5	.

Screening data deposited in PubChem BioAssay by several laboratories.
